Data published in paper PMC5497724 (Cancer Science, 2017).

How the values were obtained:
[1] = SCID mice, 4.4 mg/kg i.v.; 40% ethanol, 5% PEG 400, 55% normal saline; cited from earlier work
[2] = rats, given orally; cited from earlier work
HT1080 cells = test: Western blot analysis of PI3K pathway and histone acetylation; assay type: cell-based, human; details: 3 h
Procedure, shortened: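 HT1080 cells in RPMI-1640 with 10% FBS were handled as in the proliferation assay: 8 × 10³ cells seeded, 24 h at 37°C. Cells were treated 3 h with test compound (in DMSO) at various concentrations. Reference treatments were 2.5 μM SAHA, 1 μM GDC-0941 or both. Western blots probed phospho-AKT (Ser473, Thr308), AKT, phospho-S6, S6, acetyl-histone H3 and β-actin.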

## C/C=C1\NC(=O)[C@H]2CSSCC/C=C/[C@H](CC(=O)N[C@H](C(C)C)C(=O)N2)OC(=O)[C@H](C(C)C)NC1=O [FK228, Romidepsin]
[1]
  AUC: 1123 ng·h/mL
[2]
  drug levels after oral dosing vs i.v.: lower and more erratic drug levels than i.v. treatment

## CS(=O)(=O)N1CCN(Cc2cc3nc(-c4cccc5[nH]ncc45)nc(N4CCOCC4)c3s2)CC1 [GDC0941]
HT1080 cells
  phosphorylation of AKT and S6 (Western blot): inhibited the phosphorylation of AKT and S6 ribosomal protein

## O=C(CCCCCCC(=O)Nc1ccccc1)NO [SAHA, Suberoylanilidehydroxamic acid]
HT1080 cells
  acetylation of histone H3 (Western blot): promoted acetylation of histone H3
